ROMK mod: modulators of human ROMK potassium channel. Tet-inducible ROMK, thallium flux fluorescence; actives lie on both sides. B-score at 10 µM. actives 2% (n = 130,000);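 active means signal ratio slope over the read window, or its plate-corrected B-score, at least 3 SD from the plate mean, either direction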;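 further: B-score of the F/F0 ratio slope over 7 to 12 s after thallium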
Cl transport mod: modulators of human KCC2 chloride dependent transport | B-score of Tl+ flux slope (higher = more flux/activation; lower = inhibition) at 10 µM | Q9H2X9 | AID 1456 | KCC2 cells, thallium flux FluoZin-2 fluorescence | actives 2.2% (n = 190,000);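 active means thallium flux slope and its plate-corrected score both differing from the plate sample mean at a set confidence after two filtering rounds, in either direction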;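 further: slope of fluorescence scaled to starting intensity during 10 to 20 s after thallium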
Target sequence (Q9H2X9 whole entry, looked up): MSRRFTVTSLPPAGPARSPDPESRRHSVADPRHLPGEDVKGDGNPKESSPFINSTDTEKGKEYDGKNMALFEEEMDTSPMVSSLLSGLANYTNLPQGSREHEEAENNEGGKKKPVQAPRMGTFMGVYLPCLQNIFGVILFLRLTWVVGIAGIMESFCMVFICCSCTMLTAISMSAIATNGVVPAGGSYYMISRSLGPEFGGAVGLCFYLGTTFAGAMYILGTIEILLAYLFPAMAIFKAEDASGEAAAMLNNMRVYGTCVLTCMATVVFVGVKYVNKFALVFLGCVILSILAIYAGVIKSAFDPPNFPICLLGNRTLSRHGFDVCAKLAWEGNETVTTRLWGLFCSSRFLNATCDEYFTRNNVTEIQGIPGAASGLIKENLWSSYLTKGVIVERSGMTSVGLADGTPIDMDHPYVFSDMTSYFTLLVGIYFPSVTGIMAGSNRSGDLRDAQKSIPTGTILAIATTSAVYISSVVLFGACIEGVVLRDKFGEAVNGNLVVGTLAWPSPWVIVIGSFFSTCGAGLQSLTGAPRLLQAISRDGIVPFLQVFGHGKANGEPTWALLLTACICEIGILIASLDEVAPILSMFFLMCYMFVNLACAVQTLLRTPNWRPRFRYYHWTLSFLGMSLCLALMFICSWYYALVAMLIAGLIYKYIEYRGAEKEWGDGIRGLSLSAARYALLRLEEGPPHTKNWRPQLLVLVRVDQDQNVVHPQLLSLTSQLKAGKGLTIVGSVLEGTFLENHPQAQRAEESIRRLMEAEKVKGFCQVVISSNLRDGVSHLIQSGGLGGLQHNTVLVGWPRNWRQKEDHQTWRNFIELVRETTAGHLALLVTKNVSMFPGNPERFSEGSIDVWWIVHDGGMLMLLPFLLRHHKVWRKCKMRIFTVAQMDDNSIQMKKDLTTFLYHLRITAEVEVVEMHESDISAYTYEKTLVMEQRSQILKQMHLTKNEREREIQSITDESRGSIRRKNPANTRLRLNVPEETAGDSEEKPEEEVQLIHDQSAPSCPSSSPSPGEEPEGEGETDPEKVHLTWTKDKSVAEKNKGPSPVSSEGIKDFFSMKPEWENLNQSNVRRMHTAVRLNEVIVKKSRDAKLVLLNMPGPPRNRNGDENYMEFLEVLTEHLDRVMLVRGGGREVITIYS
Dynein transport: dynein cargo transport inhibition. 3617.4 mouse cells, GR-EGFP nuclear translocation imaging; test concentration mostly 20 µM; stimulated with dexamethasone, 1 µM; hits give low values. z-score, hits read low. actives 0.47% (n = 220,000);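 active means plate z-score of nuclear minus cytoplasmic receptor signal below a set negative limit, without overly bright fluorescence or cell loss, cut at about -3.5 in these data, passing the limit was not always enough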;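 further: z-score of nuclear minus cytoplasmic ring GR-EGFP intensity difference per well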
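Buffer or medium: tetracycline-free induction medium containing charcoal-stripped FBS / Reagent: dexamethasone agonist, 1.0 µM final, for 30 min / Technique: automated 10x imaging of fixed Hoechst-stained cells / Times: induction 48 h, compound 1 h, agonist 30 min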
Autophagy HCS: alters autophagy in cells; MEF GFP-LC3 puncta imaging; test concentration mostly 10 µM; calls only at 10 µM (by protocol); actives 0.98% (n = 190,000);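 active means percentage of spot-positive cells more than 3 SD above its plate mean, without a fluorescence outlier flag or 80% toxicity; inconclusive means no clear call, values can overlap the other calls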
Redox H2O2 prof: compounds producing H2O2 with reducing agent – biochemical, NIH compound library profiling, artefact control for MLSCN library redox annotation, primary screen; activation, % at 10 µM; DTT-dependent redox cycling H2O2, phenol red/HRP absorbance; 100% = 100 µM peroxide control, 0% = buffer; actives 0.03% (n = 200,000); AID 878;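 active means activation of at least 50% relative to the plate's high and low controls in the primary single-dose screen; inactive means activation below 50%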;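 further: compound incubated with DTT at 0.8 mM final as the reducing agent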
KCC2 secondary: confirmation of human KCC2 transport modulators | shares compounds with Cl transport mod | HEK293-KCC2, thallium flux, FluoZin2 fluorescence; hits give high values | normalised thallium flux (F/F0 slope) at 10 µM | actives 15% (n = 3,700);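 active means thallium flux slope above the same plate's solvent-only control mean plus 3 SD; inconclusive means the two replicate wells disagree; inactive means no significant difference from solvent-only control wells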
KCC2 bumet counter: thallium flux despite bumetanide block in KCC2 cells, secondary assay 3. normalized thallium flux at 10 µM. AID 1714. HEK293-KCC2 + bumetanide/ouabain, thallium flux FluoZin2; hits give high values. actives 49% (n = 3,700). shares compounds with Cl transport mod;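 active means thallium entry rate above the same plate's blocked-transporter control wells by more than 3 SD; inconclusive means the two repeat wells disagree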;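 further: raw slope of fluorescence over initial fluorescence between 10 and 20 s after thallium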
KCC2 secondary2: confirmation of human KCC2 transport modulators; shares compounds with Cl transport mod; HEK293-KCC2, thallium flux FluoZin2 fluorescence; actives lie on both sides; F/F0 rise rate, 10–20 s post-thallium; normalized thallium flux at 10 µM; actives 23% (n = 3,700);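 active means thallium flux slope more than 3 SD above or below the plate's solvent-only control mean, mostly below; inconclusive means the two repeat wells disagreed; inactive means no significant shift from solvent-only controls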
HEK293 Tl flux: acts in parental HEK cells, KCC2 counter-screen. HEK293 parental cells, thallium flux FluoZin2, ouabain; baseline-ratio fluorescence slope, 10–20 s after thallium. shares compounds with Cl transport mod. actives 46% (n = 3,700). AID 1716. thallium flux rate (normalised fluorescence) at 10 µM;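 active means thallium flux rate significantly above the same plate's solvent-only control wells, beyond their mean plus 3 SD; inconclusive means the two replicate wells gave conflicting results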
KCC2 ouabain: confirmation of human KCC2 modulators with ouabain. shares compounds with Cl transport mod. HEK293-KCC2, thallium flux FluoZin2 fluorescence; bidirectional: low = inhibitor, high = activator. raw Tl+ flux slope (below DMSO = inhibition, above = activation) at 10 µM. actives 48% (n = 3,700). AID 1717;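 active means thallium flux slope beyond 3 SD from same-plate DMSO control mean in most replicates, usually higher, sometimes lower; inconclusive means repeat tests gave conflicting results; inactive means no significant difference from controls in most replicates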;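 further: slope of initial-normalized fluorescence between seconds 10 and 20 after thallium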
HEK293 Tl flux2: counter-screen for KCC2 modulators: effect in parental HEK293 cells; thallium flux FluoZin-2 fluorescence slope; AID 1718; thallium flux slope at 10 µM; actives 33% (n = 3,700); shares compounds with Cl transport mod;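 active means thallium flux slope above the same plate's solvent-control mean plus 3 SD in both duplicate wells; inconclusive means duplicate wells that disagreed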;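 further: run without ouabain in cells lacking the KCC2 cotransporter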
A number is an active result. This is a sample that favours compounds with a hit; in the whole collection about 4.1% have one here.

Results for S=c1[nH]nc(-c2ccccn2)n1/N=C/c1ccc(Cl)c(Cl)c1 ?
Cl transport mod: 40.9; Dynein transport: inactive; KCC2 secondary: inactive; KCC2 bumet counter: 0.109; KCC2 secondary2: 0.0544; HEK293 Tl flux: 0.0408; KCC2 ouabain: 0.0665; HEK293 Tl flux2: 0.0306

Results for COc1cc(-c2nnc(CSc3nnc(Nc4ccc(C(C)C)cc4)s3)o2)cc(OC)c1OC ?
Cl transport mod: -4.04; Dynein transport: inactive; Autophagy HCS: inactive; Redox H2O2 prof: inactive; KCC2 secondary: inactive; KCC2 bumet counter: inactive; KCC2 secondary2: 0.025; HEK293 Tl flux: inactive; KCC2 ouabain: 0.0162; HEK293 Tl flux2: inactive

How did COc1ccc(C(=O)NC2CCCCC2)cc1S(=O)(=O)N1CCCC1 do in these assays?
ROMK mod: inactive; Cl transport mod: 7.52; Dynein transport: inactive; Autophagy HCS: inactive; Redox H2O2 prof: inactive; KCC2 secondary: inactive; KCC2 bumet counter: inconclusive; KCC2 secondary2: inactive; HEK293 Tl flux: inactive; KCC2 ouabain: inactive; HEK293 Tl flux2: inactive

What do the screens show for `CC(C)(C)NS(=O)(=O)c1ccc(/C=C/C(=O)O)cc1`?
Dynein transport: inactive; Autophagy HCS: inactive; Redox H2O2 prof: inactive

How did Cc1ccc(S(=O)(=O)O/N=C2\CCCc3ccccc32)cc1 do in these assays?
ROMK mod: inactive; Cl transport mod: inactive; Dynein transport: inactive; Autophagy HCS: inactive; Redox H2O2 prof: inactive

How did CC(=O)OCC1OC(c2ccccc2)C(OC(C)=O)C(OC(C)=O)C1OC(C)=O (stereo unspecified) do in these assays?
Cl transport mod: 4.35; Dynein transport: inactive; Autophagy HCS: inactive; Redox H2O2 prof: inactive; KCC2 secondary: inactive; KCC2 bumet counter: inactive; KCC2 secondary2: inconclusive; HEK293 Tl flux: inactive; KCC2 ouabain: inactive; HEK293 Tl flux2: inactive

What do the screens show for `COc1ccc(CCNC(=O)CSc2nc(C)nc3sccc23)cc1OC`?
Cl transport mod: inactive; Dynein transport: inactive

Results for O=C(OCn1ncc(Cl)c(Cl)c1=O)c1ccccc1Cl ?
Cl transport mod: -4.25; Dynein transport: inactive; Autophagy HCS: inactive; Redox H2O2 prof: inactive; KCC2 secondary: inactive; KCC2 bumet counter: inactive; KCC2 secondary2: inactive; HEK293 Tl flux: inconclusive; KCC2 ouabain: 0.0153; HEK293 Tl flux2: inactive

Results for COc1ccc(CCNC2CC(=O)N(C3CCCCC3)C2=O)cc1OC (stereo unspecified) ?
ROMK mod: inactive; Cl transport mod: inactive; Dynein transport: inactive; Autophagy HCS: inactive; Redox H2O2 prof: inactive

What do the screens show for `O=C(Cc1ccccc1)NNc1c2ccccc2nc2ccccc12`?
ROMK mod: inactive; Cl transport mod: inactive; Dynein transport: inactive; Autophagy HCS: inactive; Redox H2O2 prof: inactive

How did CCC(C)(C)n1nnnc1C(c1ccc2ncccc2c1)N1CCN(c2nc3ccccc3s2)CC1 (stereo unspecified) do in these assays?
Dynein transport: inactive; Autophagy HCS: inactive; Redox H2O2 prof: inactive; KCC2 secondary: inactive; KCC2 bumet counter: inactive; KCC2 secondary2: inactive; HEK293 Tl flux: inactive; KCC2 ouabain: 0.0157; HEK293 Tl flux2: inactive

How did Cc1ccc(NC(=O)CN(C)C(=S)NC2CC2)cc1 do in these assays?
ROMK mod: inactive; Cl transport mod: inactive; Dynein transport: inactive; Autophagy HCS: inactive; Redox H2O2 prof: inactive

Results for CCOc1ccc(-c2[nH]ncc2Oc2ccccc2OC)c(O)c1 ?
ROMK mod: inactive; Dynein transport: inactive; Autophagy HCS: inactive; Redox H2O2 prof: inactive

Results for O=C(Cn1cnc2c(nnn2Cc2ccc(F)cc2)c1=O)N1CCCc2ccccc21 ?
ROMK mod: inactive; Cl transport mod: -4; Dynein transport: inactive; Autophagy HCS: inactive; Redox H2O2 prof: inactive; KCC2 secondary: inactive; KCC2 bumet counter: inactive; KCC2 secondary2: 0.025; HEK293 Tl flux: inactive; KCC2 ouabain: inactive; HEK293 Tl flux2: inactive

How did O=C(OCC(=O)N1N=C(c2ccc(Cl)cc2)CC1c1ccco1)c1ccco1 (stereo unspecified) do in these assays?
ROMK mod: inactive; Cl transport mod: inactive; Dynein transport: inactive; Autophagy HCS: inactive; Redox H2O2 prof: inactive

How did CC(C)OCCCn1c(=S)[nH]c2ccc(N3CCOCC3)cc2c1=O do in these assays?
ROMK mod: inactive; Cl transport mod: inactive; Dynein transport: inactive; Autophagy HCS: inactive; Redox H2O2 prof: inactive

What do the screens show for `CC(C)Cn1c(-c2csc3ccccc23)n[nH]c1=S`?
Cl transport mod: 4.85; Dynein transport: inactive; Autophagy HCS: inactive; Redox H2O2 prof: inactive; KCC2 secondary: inactive; KCC2 bumet counter: 0.0192; KCC2 secondary2: inactive; HEK293 Tl flux: 0.0178; KCC2 ouabain: inconclusive; HEK293 Tl flux2: 0.0147

Results for CCCOc1ccc(C(=O)ON=C2CCN(C)CC2)cc1 ?
Cl transport mod: inactive; Dynein transport: inactive; Autophagy HCS: inactive; Redox H2O2 prof: inactive

How did Oc1ccccc1C(Nc1nccs1)c1ccc2cccnc2c1O (stereo unspecified) do in these assays?
Cl transport mod: 5.02; Dynein transport: inactive; KCC2 secondary: inactive; KCC2 bumet counter: 0.0152; KCC2 secondary2: inactive; HEK293 Tl flux: 0.00861; KCC2 ouabain: inconclusive; HEK293 Tl flux2: inactive

How did COCCNc1cc(C)c(C#N)c2nc3ccccc3n12 do in these assays?
ROMK mod: inactive; Cl transport mod: inactive; Dynein transport: inactive; Autophagy HCS: inactive; Redox H2O2 prof: inactive; KCC2 secondary: inactive; KCC2 bumet counter: inconclusive; KCC2 secondary2: inactive; HEK293 Tl flux: inactive; KCC2 ouabain: inactive; HEK293 Tl flux2: inconclusive

How did CC(C)OC(=O)c1nn2c(C(F)(F)F)cc(-c3ccc(Br)o3)nc2c1Br do in these assays?
ROMK mod: inactive; Dynein transport: inactive; Autophagy HCS: inactive; Redox H2O2 prof: inactive; KCC2 secondary: inactive; KCC2 bumet counter: inactive; KCC2 secondary2: inactive; HEK293 Tl flux: inactive; KCC2 ouabain: inactive; HEK293 Tl flux2: inactive

How did Cc1ccc(NC(=O)c2ccc(F)cc2F)cc1NS(C)(=O)=O do in these assays?
ROMK mod: inactive; Cl transport mod: inactive; Dynein transport: inactive

How did Cc1ccc(SCCNC(=O)c2ccc(C)c(S(=O)(=O)Nc3ccccc3C)c2)cc1 do in these assays?
Dynein transport: inactive; Autophagy HCS: inactive; Redox H2O2 prof: inactive; KCC2 secondary: inactive; KCC2 bumet counter: inconclusive; KCC2 secondary2: inactive; HEK293 Tl flux: inactive; KCC2 ouabain: 0.015; HEK293 Tl flux2: inactive
